The subject of one data set is Streptococcus pneumoniae. Description: In vitro minimum inhibitory concentration was measured against Streptococcus pneumoniae 6301 strain. The class given is functional. The gist of the method:
(§1)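 Streptococci were tested on brain heart infusion agar plus 20 units/mL catalase, Proteus on Mueller-Hinton with 3% agar, and others on Mueller-Hinton agar. Inocula were 100-fold-diluted overnight cultures, about 3 × 10^4 CFU/spot, read after overnight incubation at 36 °C.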

Data set [1] deals with Penicillin-binding protein 3 (Escherichia coli). Nature of the data set: Affinity for penicillin binding protein 3 of Escherichia coli UB1005 (DC0) was evaluated. Details: unit not given here.
The subject of data set [2] is Staphylococcus aureus. Nature of the data set: In vitro minimum inhibitory concentration was measured against Staphylococcus aureus 753 (Methicillin resistant) strain. The class given is functional.
Data set [3] addresses T1, Penicillin-binding protein 1A (Escherichia coli K-12) (UniProt P02918).
T1 sequence (whole entry): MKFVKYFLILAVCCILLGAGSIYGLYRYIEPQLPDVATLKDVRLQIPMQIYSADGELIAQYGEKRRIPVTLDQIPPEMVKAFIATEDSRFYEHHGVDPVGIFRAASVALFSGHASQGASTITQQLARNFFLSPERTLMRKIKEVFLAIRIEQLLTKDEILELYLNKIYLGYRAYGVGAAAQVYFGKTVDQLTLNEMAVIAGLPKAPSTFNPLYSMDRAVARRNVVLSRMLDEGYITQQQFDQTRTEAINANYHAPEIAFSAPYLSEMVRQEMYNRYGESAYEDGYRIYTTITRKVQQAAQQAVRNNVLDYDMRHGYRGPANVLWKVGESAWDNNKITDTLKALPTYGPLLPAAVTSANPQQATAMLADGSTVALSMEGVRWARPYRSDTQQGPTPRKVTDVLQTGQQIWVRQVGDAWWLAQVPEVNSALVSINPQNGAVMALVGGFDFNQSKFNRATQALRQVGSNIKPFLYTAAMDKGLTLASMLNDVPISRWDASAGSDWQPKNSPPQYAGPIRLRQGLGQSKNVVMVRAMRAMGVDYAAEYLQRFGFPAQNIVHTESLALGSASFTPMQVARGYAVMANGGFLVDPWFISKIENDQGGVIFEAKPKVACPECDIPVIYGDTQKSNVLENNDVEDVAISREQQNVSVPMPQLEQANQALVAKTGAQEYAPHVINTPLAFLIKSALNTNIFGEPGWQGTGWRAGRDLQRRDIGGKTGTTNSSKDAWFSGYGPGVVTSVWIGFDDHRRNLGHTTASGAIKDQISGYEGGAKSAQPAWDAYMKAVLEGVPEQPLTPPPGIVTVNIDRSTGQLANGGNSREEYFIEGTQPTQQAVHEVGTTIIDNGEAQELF
Nature of the data set: Affinity for penicillin binding protein 1a of Escherichia coli UB1005 (DC0) was evaluated. Details: unit not given here. The gist of the method:
(§2)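 Solubilised membranes from sonicated E. coli UB1005 served as the binding-protein source. Binding was read as inhibition of [14C]penicillin G binding.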

The test system of data set [4] is Enterobacter cloacae. Nature of the data set: In vitro minimum inhibitory concentration was measured against Enterobacter cloacae 5699 strain. The class given is functional.
Data set [5] relates to Staphylococcus aureus. Description: In vitro minimum inhibitory concentration was measured against Staphylococcus aureus 67-0 (Methicillin resistant) strain. The data set is classed as functional.
The subject of data set [6] is Escherichia coli. Description: In vitro minimum inhibitory concentration was measured against Escherichia coli ATCC 25922 strain. The class given is functional. The gist of the method: as §1
In data set [7] the test system is Escherichia coli. Nature of the data set: In vitro minimum inhibitory concentration was measured against Escherichia coli 257 strain. The data set is classed as functional. The essentials: as §1
Data set [8] relates to Pseudomonas aeruginosa. Nature of the data set: In vitro minimum inhibitory concentration was measured against Pseudomonas aeruginosa 18S/H strain. The data set is classed as functional. The gist of the method:
as §1

Data set [9] has as its system Escherichia coli. Description: Minimum inhibitory concentration against E. coli UB1005 (DC0).
For data set [10], the system named is Escherichia coli. Nature of the data set: In vitro minimum inhibitory concentration was measured against Escherichia coli TEM-1 (Beta lactamase producer) strain. The class given is functional. The essentials: as §1
Another data set has as its system Proteus vulgaris. Nature of the data set: In vitro minimum inhibitory concentration was measured against Proteus vulgaris 1028BC (beta lactamase producer) strain. The class given is functional. The essentials: as §1
Data set [11] concerns the target T2, Penicillin-binding protein 1B (Escherichia coli K-12) (UniProt P02919).
T2 sequence (whole entry): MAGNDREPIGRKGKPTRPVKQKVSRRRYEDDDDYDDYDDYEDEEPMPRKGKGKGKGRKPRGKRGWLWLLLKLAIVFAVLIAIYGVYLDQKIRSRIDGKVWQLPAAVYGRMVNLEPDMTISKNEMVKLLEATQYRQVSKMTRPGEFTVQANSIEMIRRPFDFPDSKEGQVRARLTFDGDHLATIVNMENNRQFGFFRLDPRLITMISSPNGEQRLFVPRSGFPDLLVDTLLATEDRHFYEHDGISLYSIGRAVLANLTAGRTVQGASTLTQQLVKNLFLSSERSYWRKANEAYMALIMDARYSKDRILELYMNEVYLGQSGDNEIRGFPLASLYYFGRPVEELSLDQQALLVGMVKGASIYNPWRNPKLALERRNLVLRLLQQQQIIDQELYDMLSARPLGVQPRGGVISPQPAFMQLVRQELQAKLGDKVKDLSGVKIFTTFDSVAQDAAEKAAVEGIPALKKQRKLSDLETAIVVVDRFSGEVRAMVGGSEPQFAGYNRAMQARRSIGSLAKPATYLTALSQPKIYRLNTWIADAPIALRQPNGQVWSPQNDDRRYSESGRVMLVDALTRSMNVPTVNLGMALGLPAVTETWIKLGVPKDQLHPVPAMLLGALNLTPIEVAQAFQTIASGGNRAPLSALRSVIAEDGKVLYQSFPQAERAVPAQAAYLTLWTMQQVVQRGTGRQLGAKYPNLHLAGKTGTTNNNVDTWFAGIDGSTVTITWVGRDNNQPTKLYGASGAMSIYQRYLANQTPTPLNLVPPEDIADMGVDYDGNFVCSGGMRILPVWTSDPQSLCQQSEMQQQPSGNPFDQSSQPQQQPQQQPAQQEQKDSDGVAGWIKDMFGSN
Description: Affinity for penicillin binding protein 1b of Escherichia coli UB1005 (DC0) was evaluated. Details: unit not given here. The gist of the method: as §2

A further data set relates to Enterococcus faecalis. Description: In vitro minimum inhibitory concentration was measured against Enterococcus faecalis ATCC 29212 strain. The data set is classed as functional. The essentials: as §1
The next data set relates to Citrobacter freundii. Description: In vitro minimum inhibitory concentration was measured against Citrobacter freundii BS-16 (beta lactamase producer) strain. The data set is classed as functional. The gist of the method: (§3)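 MICs were determined by agar dilution with 2-fold dilutions giving final 128–0.0156 µg/mL, extended to 0.000977 µg/mL where needed. Streptococci were tested on brain heart infusion agar plus 20 units/mL catalase, Proteus on Mueller-Hinton with 3% agar, and others on Mueller-Hinton agar. Inocula were 100-fold-diluted overnight cultures, about 3 × 10^4 CFU/spot, read after overnight incubation at 36 °C.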

For data set [12], the target named is T3, Peptidoglycan D,D-transpeptidase MrdA (Escherichia coli K-12) (UniProt P0AD65).
T3 sequence (whole entry): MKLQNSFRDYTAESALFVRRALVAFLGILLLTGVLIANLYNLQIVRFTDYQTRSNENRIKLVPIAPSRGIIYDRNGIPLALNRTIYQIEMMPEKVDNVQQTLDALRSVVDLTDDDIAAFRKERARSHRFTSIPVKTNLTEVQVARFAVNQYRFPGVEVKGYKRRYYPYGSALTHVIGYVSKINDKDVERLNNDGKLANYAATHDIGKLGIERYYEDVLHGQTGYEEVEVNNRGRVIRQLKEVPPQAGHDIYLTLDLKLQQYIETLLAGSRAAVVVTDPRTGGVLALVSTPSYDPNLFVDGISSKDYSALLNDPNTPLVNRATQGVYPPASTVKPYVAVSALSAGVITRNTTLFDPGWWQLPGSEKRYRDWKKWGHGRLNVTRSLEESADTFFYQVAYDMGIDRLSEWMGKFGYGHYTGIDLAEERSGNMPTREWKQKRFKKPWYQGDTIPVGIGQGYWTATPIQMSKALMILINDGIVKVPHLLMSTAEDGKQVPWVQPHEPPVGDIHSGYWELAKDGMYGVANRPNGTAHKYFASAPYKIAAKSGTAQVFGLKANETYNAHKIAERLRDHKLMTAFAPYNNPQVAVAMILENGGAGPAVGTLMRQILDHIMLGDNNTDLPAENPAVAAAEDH
Nature of the data set: Affinity for penicillin binding protein 2 of Escherichia coli UB1005 (DC0) was evaluated. Details: unit not given here. The gist of the method: as §2

A further data set deals with Serratia marcescens. Nature of the data set: In vitro minimum inhibitory concentration was measured against Serratia marcescens 1071(beta lactamase producer) strain. The data set is classed as functional. The essentials: as §1
In data set [13] the test system is Staphylococcus aureus. Description: In vitro minimum inhibitory concentration was measured against Staphylococcus aureus smith strain. The class given is functional.
In another data set the test system is Streptococcus pyogenes. Description: In vitro minimum inhibitory concentration was measured against Streptococcus pyogenes 4 strain. The data set is classed as functional. The gist of the method:
as §1

The subject of another data set is Proteus mirabilis. Nature of the data set: In vitro minimum inhibitory concentration was measured against Proteus mirabilis 90 strain. The data set is classed as functional. The essentials: as §1
The test system of a further data set is Micrococcus luteus. Nature of the data set: In vitro minimum inhibitory concentration was measured against Micrococcus luteus ATCC 9341 strain. The data set is classed as functional. The essentials:
as §1

The subject of data set [14] is Escherichia coli. Description: Minimum inhibitory concentration for DC2, a permeability mutant. The essentials:
as §3

In data set [15] the test system is Enterobacter cloacae. Description: In vitro minimum inhibitory concentration was measured against Enterobacter cloacae p99 (beta lactamase producer) strain. The data set is classed as functional.
Data set [16] deals with Pseudomonas aeruginosa. Description: In vitro minimum inhibitory concentration was measured against Pseudomonas aeruginosa 8780 strain. The class given is functional. The essentials: as §1
The next data set concerns Klebsiella pneumoniae. Description: In vitro minimum inhibitory concentration was measured against Klebsiella pneumoniae A strain. The class given is functional. The gist of the method: as §1
Data set [17] is described as follows: Half life was measured as degradation by HPLC analysis. The class given is ADME.

Values after ≈ are worked out from the molar mass of the structure shown.

Regarding `Nc1nc(/C(=N/OCC(=O)O)C(=O)N[C@@H]2C(=O)N3C(C(=O)O)=C(CN4CCN(c5cc6c(cc5F)c(=O)c(C(=O)O)cn6C5CC5)CC4)CS[C@H]23)cs1`, the MIC in the data set on Streptococcus pneumoniae is 0.25 mg/L (≈ 0.324 µM); against Staphylococcus aureus [2] it was 8 mg/L (≈ 10.4 µM); in the data set on Enterobacter cloacae [4], 1 mg/L (≈ 1.3 µM); in the data set with Staphylococcus aureus [5] it was 32 mg/L (≈ 41.5 µM); against Escherichia coli [6], 0.5 mg/L (≈ 0.649 µM); against Escherichia coli [7], 0.25 mg/L (≈ 0.324 µM). Further, the MIC came out at 4 mg/L (≈ 5.19 µM) against Pseudomonas aeruginosa [8]; 2 mg/L (≈ 2.59 µM) against Escherichia coli [9]; 0.5 mg/L (≈ 0.649 µM) against Escherichia coli [10]; 1 mg/L (≈ 1.3 µM) against Proteus vulgaris; 16 mg/L (≈ 20.8 µM) in the data set with Enterococcus faecalis; 1 mg/L (≈ 1.3 µM) against Citrobacter freundii. The MIC against Serratia marcescens came to 2 mg/L (≈ 2.59 µM); in the data set with Staphylococcus aureus [13], 8 mg/L (≈ 10.4 µM); in the data set with Streptococcus pyogenes it was 0.125 mg/L (≈ 0.162 µM); against Proteus mirabilis, 2 mg/L (≈ 2.59 µM); in the data set with Micrococcus luteus it was 1 mg/L (≈ 1.3 µM); in the data set with Escherichia coli [14] it was 4 mg/L (≈ 5.19 µM). Moreover, the MIC in the data set on Enterobacter cloacae [15] turned out to be 0.25 mg/L (≈ 0.324 µM); in the data set with Pseudomonas aeruginosa [16], 8 mg/L (≈ 10.4 µM); with Klebsiella pneumoniae, 1 mg/L (≈ 1.3 µM). For the same compound, the Binding affinity in data set [1] is 2; in data set [3], greater than 100; in data set [11], greater than 100; in data set [12] it was greater than 100.
As to `CC(=O)OCC1=C(C(=O)O)N2C(=O)[C@@H](NC(=O)C(O)c3ccccc3)[C@H]2SC1` (some centres undefined), the MIC turned out to be 0.125 mg/L (≈ 0.308 µM) in the data set with Streptococcus pneumoniae; 128 mg/L (≈ 315 µM) in the data set with Staphylococcus aureus [2]; 16 mg/L (≈ 39.4 µM) against Enterobacter cloacae [4]; 64 mg/L (≈ 157 µM) against Staphylococcus aureus [5]; 2 mg/L (≈ 4.92 µM) in the data set on Escherichia coli [6]; 2 mg/L (≈ 4.92 µM) in the data set with Escherichia coli [7]. The MIC is greater than 128 mg/L in the data set with Pseudomonas aeruginosa [8]; 8 mg/L (≈ 19.7 µM) in the data set with Escherichia coli [10]; greater than 128 mg/L in the data set on Proteus vulgaris; 16 mg/L (≈ 39.4 µM) in the data set with Enterococcus faecalis; greater than 128 mg/L in the data set on Citrobacter freundii; greater than 128 mg/L against Serratia marcescens. Besides, the MIC in the data set with Staphylococcus aureus [13] is 0.5 mg/L (≈ 1.23 µM); in the data set on Streptococcus pyogenes, 0.063 mg/L (≈ 0.155 µM); against Proteus mirabilis, 2 mg/L (≈ 4.92 µM); against Micrococcus luteus it was 0.125 mg/L (≈ 0.308 µM); with Enterobacter cloacae [15], greater than 128 mg/L; against Pseudomonas aeruginosa [16], greater than 128 mg/L. The MIC against Klebsiella pneumoniae was determined as 2 mg/L (≈ 4.92 µM).
With `O=C(O)C1=C(CN2CCN(c3cc4c(cc3F)c(=O)c(C(=O)O)cn4C3CC3)CC2)CS[C@@H]2[C@H](NC(=O)C(C(=O)O)c3ccccc3)C(=O)N12` (some centres undefined), the Binding affinity was 100 in [1], greater than 100 in data set [3], greater than 100 in data set [11] and greater than 100 in data set [12]. Also, the MIC came to 4 mg/L (≈ 5.67 µM) in the data set with Escherichia coli [9]; 32 mg/L (≈ 45.3 µM) against Enterococcus faecalis; 0.063 mg/L (≈ 0.0893 µM) against Citrobacter freundii; 2 mg/L (≈ 2.83 µM) against Escherichia coli [14]; 0.063 mg/L (≈ 0.0893 µM) in the data set on Enterobacter cloacae [15]. The half-life (in general, how long it takes for the measured level to halve) in data set [17] was 228 h.

The values are drawn from ChEMBL document CHEMBL1127320, “Dual-action cephalosporins incorporating a 3'-tertiary-amine-linked quinolone” (J Med Chem, 1994).
